PvdQ inh: P. aeruginosa PvdQ acylase inhibitors, primary screen, biochemical, fluorescence, plate reader and imaging, single point. AID 488965, 2010. 0.063% of 340,000 active. PvdQ acylase [Pseudomonas aeruginosa LESB58]. inhibition, % at 10 µM. purified PvdQ acylase; in the data active = inhibition above about 30%, passing the limit was not always enough;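 also: 0% = vehicle neutral wells and 100% = reference inhibitor wells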
CDK5 inh: inhibitors of human CDK5/p35 kinase, primary screen, biochemical, single concentration; Cyclin-dependent kinase 5 (Homo sapiens) + Cyclin-dependent kinase 5 activator 1 (Homo …; Recombinant CDK5/p35, ADP-Glo luminescence, 60 min; inhibition, % at 10 µM; 0.01% of 330,000 active;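 active = highest replicate inhibition of at least 50% and at least 75% of replicates reaching 50%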;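 also: plate controls were DMSO neutral control for no effect and GW8510 at 10 µM for full effect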
Target sequence (Q00535 whole entry, looked up): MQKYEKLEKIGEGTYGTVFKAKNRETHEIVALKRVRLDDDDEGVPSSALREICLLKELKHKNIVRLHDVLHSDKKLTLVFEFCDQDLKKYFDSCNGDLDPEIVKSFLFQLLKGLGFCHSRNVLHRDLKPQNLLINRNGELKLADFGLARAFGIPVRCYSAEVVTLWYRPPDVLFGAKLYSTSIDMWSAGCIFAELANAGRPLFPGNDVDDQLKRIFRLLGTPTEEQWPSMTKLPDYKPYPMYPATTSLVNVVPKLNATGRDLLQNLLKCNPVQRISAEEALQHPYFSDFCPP
Target sequence (Q15078 whole entry, looked up): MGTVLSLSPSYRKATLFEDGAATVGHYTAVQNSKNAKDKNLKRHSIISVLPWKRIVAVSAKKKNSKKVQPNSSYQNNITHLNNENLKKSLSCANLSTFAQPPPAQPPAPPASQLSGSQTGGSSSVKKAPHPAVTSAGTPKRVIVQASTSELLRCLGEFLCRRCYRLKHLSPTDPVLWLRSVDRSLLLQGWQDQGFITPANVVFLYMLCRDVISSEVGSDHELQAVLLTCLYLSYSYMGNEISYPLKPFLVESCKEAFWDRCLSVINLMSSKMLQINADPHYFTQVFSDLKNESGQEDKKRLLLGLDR
CAL PDZ FP-1: CAL PDZ peptide-binding inhibitors, primary screen, biochemical, fluorescence polarization, Cer-tagged CAL PDZ, HTS | Golgi-associated PDZ and coiled-coil motif-containing protein (Homo sapiens), Q9HD26 | purified CAL PDZ, TMR-peptide fluorescence polarization, 1 h | inhibition, % at 20 µM | 0.02% of 330,000 active;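 active = highest replicate inhibition of at least 40%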;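 also: plate controls were DMSO neutral control wells for no effect and unlabeled competitor peptide control wells for full effect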
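Material – purified CerCALP PDZ construct · Detection – FP readout, S and P plane fluorescence · Measure – percent inhibition from loss of millipolarization · Controls – unlabelled peptide for full inhibition, DMSO wells as neutral · Probe or stimulus – TMR-labelled reporter peptide T*-PRC34 bound in PDZ groove · Times – 1 h at RT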
Dyrk1A ADPGlo: rat Dyrk1A kinase inhibitors, primary screen, biochemical, single point, plate reader | ADP-Glo luminescence, NFATc1 peptide | inhibition, % at 12.5 µM | 0.43% of 310,000 active; in the data active = inhibition above about 50%;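 also: plate controls were vehicle with enzyme for no effect and no enzyme for full effect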
Tb MetRS inh: T. brucei MetRS inhibitors, primary screen, biochemical, luminescence. methionyl-tRNA synthetase (Trypanosoma brucei brucei). purified T. brucei MetRS, ATP depletion, Kinase-Glo luminescence. inhibition, % at 11.9 µM. 0.4% of 360,000 active. AID 624268, 2012;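 active = inhibition above a per-plate cutoff of the control wells' mean inhibition plus 3 SD, cut at about 5.5% in these data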;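 also: 0% = DMSO wells median and 100% = median of wells with control inhibitor compound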
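Dosing: 11.9 µM compound single dose, 0.9% DMSO; Assay system: purified T. brucei MetRS enzyme; Measured by: Kinase-Glo luciferase luminescence reporting remaining unconsumed ATP; Schedule: 15 min plus 2 h at 25 °C.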
CAL PDZ FP-2: untagged CAL PDZ binding inhibitors, primary screen, biochemical, fluorescence polarization, HTS; inhibition, % at 24.9 µM; 0.92% of 300,000 active; purified CAL PDZ, TMR-peptide fluorescence polarization, 1 h; Golgi-associated PDZ and coiled-coil motif-containing protein (Homo sapiens), Q9HD26;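 active = mean inhibition of at least 30% with at least half of replicates also reaching 30%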;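 also: 0% = DMSO neutral control and 100% = excess unlabeled competitor peptide PRC23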
TbMetRS confirm: T. brucei MetRS inhibitors, confirmation, biochemical, luminescence; shares compounds with Tb MetRS inh; T. brucei MetRS enzyme, luminescence (ATP depletion); inhibition, % at 11.9 µM; 93% of 1,400 active; in the data active = inhibition above about 7%
Jurkat cytotox: Jurkat T cell cytotoxicity, cytotoxicity control for T. brucei MetRS inhibitor project, luminescence, high throughput | Jurkat cells viability, ATP luminescence | shares compounds with Tb MetRS inh | inhibition, % at 8.3 µM | 12% of 1,400 active; in the data active = inhibition above about 15%;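 also: 0% = vehicle and 100% = reference inhibitor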
Tb MetRS inh FP: T. brucei MetRS inhibitors, orthogonal assay for T. brucei MetRS inhibitor project, biochemical, fluorescence polarization. shares compounds with Tb MetRS inh. AID 651607, 2012. 44% of 1,400 active. inhibition, % at 11.9 µM. purified T. brucei MetRS; in the data active = inhibition above about 17%;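 also: 0% = vehicle wells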
Starred values were filed as active, the others as inactive. An excerpt weighted towards active compounds, which were near 1.4% of everything screened.

Results for N=c1n(Cc2ccccc2)c2ccccc2n1CC(O)COc1ccc(Cl)cc1Cl (stereo unspecified) ?
PvdQ inh: 5; CDK5 inh: 4; Dyrk1A ADPGlo: 1; Tb MetRS inh: 10*; CAL PDZ FP-2: -4; TbMetRS confirm: 19*; Jurkat cytotox: 77*; Tb MetRS inh FP: 9

Results for COc1cc2[nH]c3c(N4CCN(c5ccc(Cl)cc5)CC4)ncnc3c2cc1OC ?
PvdQ inh: -5; CDK5 inh: -1; CAL PDZ FP-1: -2; Dyrk1A ADPGlo: -3; Tb MetRS inh: 0; CAL PDZ FP-2: -3

Results for Clc1ccc(OCc2nc(-c3ccccn3)no2)c(Br)c1 ?
PvdQ inh: -6; CDK5 inh: -4; CAL PDZ FP-1: 0; Dyrk1A ADPGlo: 8; Tb MetRS inh: 5.8*; CAL PDZ FP-2: 3; TbMetRS confirm: 6.5*; Jurkat cytotox: 8; Tb MetRS inh FP: 8

How did O=c1c(Cc2ccc(F)cc2)c(O)ccn1Cc1ccc(Cl)cc1Cl do in these assays?
PvdQ inh: 2; CDK5 inh: 2; CAL PDZ FP-1: 0; Dyrk1A ADPGlo: 0; Tb MetRS inh: -1; CAL PDZ FP-2: -1

What do the screens show for `Cc1ccc(NC(=O)c2ccc(-n3cncn3)c([N+](=O)[O-])c2)cc1`?
PvdQ inh: -14; CDK5 inh: -1; CAL PDZ FP-1: -3; Dyrk1A ADPGlo: -3; Tb MetRS inh: 27*; CAL PDZ FP-2: 0; TbMetRS confirm: 46*; Jurkat cytotox: 0; Tb MetRS inh FP: 15

How did Fc1cccc(CSc2nc3ncc(Cl)cc3[nH]2)c1 do in these assays?
Tb MetRS inh: 6.4*; TbMetRS confirm: 7.3*; Jurkat cytotox: 5; Tb MetRS inh FP: 0

How did O=C(CNc1cc(S(=O)(=O)N2CCOCC2)ccc1NCC1CCCO1)Nc1cccc(F)c1 (stereo unspecified) do in these assays?
PvdQ inh: 9; CDK5 inh: 0; CAL PDZ FP-1: 0; Dyrk1A ADPGlo: -1; Tb MetRS inh: 14*; CAL PDZ FP-2: -3; TbMetRS confirm: 9.1*; Jurkat cytotox: -2; Tb MetRS inh FP: 5

What do the screens show for `Cc1ccc2nc(-c3cccc(NC(=O)c4ccco4)c3)[nH]c2c1`?
PvdQ inh: -3; CDK5 inh: 0; CAL PDZ FP-1: -8; Dyrk1A ADPGlo: 12; Tb MetRS inh: 6.0*; CAL PDZ FP-2: -8; TbMetRS confirm: 9.1*; Jurkat cytotox: 9; Tb MetRS inh FP: 56*

How did Nc1ccccc1Nc1cc(-c2ccccc2)nn1-c1ccccc1 do in these assays?
PvdQ inh: -6; CDK5 inh: 2; CAL PDZ FP-1: 1; Dyrk1A ADPGlo: -4; Tb MetRS inh: 1; CAL PDZ FP-2: -4

What do the screens show for `COc1cccc(Cn2cnc(-c3ccccc3OC)c2C2CC2)c1`?
Tb MetRS inh: -1

High-throughput results as filed in PubChem.
